The nature of assay [1]: inhibitors of TNFa-induced NFkB p65 translocation, primary screen, imaging, HUVEC, MLSMR starter and 10KST1 sets (AID 438).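 Further: compound added about 3h40 before a 20 min TNFalpha stimulation.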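 On inhibition: signal is the nuclear over cytoplasmic p65 intensity ratio per well.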 The conditions noted are these: HUVEC TNFa-induced p65 nuclear translocation; cell count: measured here: nuclei count (cytotoxicity indicator), at 2.08 µM; inhibition: at 2 µM, stronger effect = higher value, 0% TNFa-plus-vehicle, 100% no-TNFa wells.
Assay [2] is described as follows: inhibitors of E-selectin induction by TNFa, primary screen, imaging, HUVEC, immunofluorescence, MLSMR starter and 10KST1 sets (AID 487;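 active means visually confirmed hit in the image check and inhibition above 20%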;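 on inhibition: signal is fraction of cell area covered by stained E-selectin grains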;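 on nuclei count: 100% = median nuclei count of all wells on the same plate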). The conditions noted are these: HUVEC TNFalpha-induced E-selectin immunofluorescence imaging, at 2 µM; inhibition: stronger effect = higher value; nuclei count: measured here: cell number, toxicity.
Assay [3] in a line: DUSP6 inhibitors restoring Erk phosphorylation by chemical complementation, primary imaging in DUSP6-transfected HeLa (AID 609;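 active means compounds giving at least 50% inhibition in the cell-based MKP-3 phosphatase rescue imaging test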;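 on inhibition: phospho-Erk level distribution per well compared with pooled transfected vehicle control wells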). The conditions noted are these: HeLa MKP-3 transfected, phospho-Erk imaging KS statistic, at 10 µM, cells stimulated with TPA for 15 min.
Assay [4] concerns the target Dual specificity protein phosphatase 6 (Homo sapiens) (UniProt Q16828). Described as above. The following applies: HeLa MKP-3 transfected, phospho-Erk imaging KS statistic; at 10 µM; stronger effect = higher value; cells stimulated with TPA for 15 min.
For assay [5], the target named is Voltage-gated potassium channel subunit beta-2 (Rattus norvegicus) (UniProt P62483). Kind of assay: KvBeta enzyme negative modulators, primary screen, biochemical, NADPH fluorescence (AID 622;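 active means fluorescence slope higher than the sample average by over 3 SD, cut at about -0.22 in these data, passing the limit was not always enough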;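 further: slope of raw intensity against log time taken from 70 to 1610 s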). The following applies: recombinant KvBeta, 4-cyanobenzaldehyde reduction, at 10 µM, stronger effect = higher value.
For assay [6] the target is unchanged. Kind of assay: KvBeta positive modulators, primary screen, biochemical, NADPH fluorescence (AID 623;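 active means NADPH fluorescence slope more negative than the mean of all samples by about 3 SD, 99.7% confidence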;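 further: fluorescence intensity change per second fitted from 20 to 320 s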). The following applies: Recombinant KvBeta, NADPH fluorescence decrease slope, 10 min; at 10 µM; stronger effect = lower value.
Assay [7] addresses Alpha-2C adrenergic receptor (Homo sapiens) (UniProt P18825). Kind of assay: modulators of alpha2C/GIRK thallium flux, primary screen, cell-based, HEK293 alpha2C/GIRK1/2 (AID 624;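 active means fluorescence slope after compound addition differing from the mean of all screened samples at 99.7% confidence, in either direction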;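 further: slope of fluorescence ratio to pre-addition baseline per second over 15 to 24 s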). The conditions noted are these: thallium flux BTC fluorescence, at 10 µM, actives lie on both sides.
The nature of assay [8]: inhibitors of Chlamydomonas gravitaxis, primary screen, whole organism, Chlamydomonas reinhardtii, WT vs cilia-less mutant, absorbance, 96-well (AID 463189;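 active means inhibition at or above 50% relative to wild type and mutant plate controls; inactive means inhibition below 50%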;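 further: 0% = wild type cc124 cells in DMSO and 100% = ciliumless bld1 mutant cells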). The following applies: OD600 absorbance, 2 days, at 10 µM, stronger effect = higher value.
Assay [9] is described as follows: inhibitors of larval lipid processing in zebrafish, primary screen, whole organism, PED6 fluorescence, gall bladder and intestine (AID 686;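 active means a full or partial loss of lipid-probe fluorescence in the fish gall bladder, intestine or both, judged by eye; inactive means no fluorescence loss, or compound toxic to the fish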;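 further: larvae 5 to 7 days old with five fish per well; signal comes from phospholipase A2 cleavage of quenched PED6 carried via bile; overnight exposure to compound and PED6 before scoring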). The following applies: Zebrafish larvae PED6 lipid processing, fluorescence scoring; screened at 20 µM (by protocol). A digest of the protocol:
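system = live zebrafish larvae aged 5-7 days, whole organism | probe or stimulus = ingested quenched lipid PED6 at 100 nM | doses = 20 µM single dose | timing = overnight exposure | detection = fluorescence microscopy with visual scoring of gall bladder and intestine | read-out = visual per-well fluorescence inhibition score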

The mark [10] stands for this setting: measured here: cell density z-score.
[11] abbreviates: measured here: nuclear c-Myc green intensity z-score.
Where [12] appears, read: measured here: nuclear pErk red intensity z-score, stronger effect = higher value.

Calls of active or inactive are those of the source.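 How the source made its calls, unless noted: active means inhibition above 20% together with a positive visual image hit; inconclusive means visual image hit but inhibition not above 20%; inactive means no visual image hit.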

Consider 12 compounds from PubChem BioAssay.

Chain of Alpha-2C adrenergic receptor (Homo sapiens) (P18825 whole entry, looked up): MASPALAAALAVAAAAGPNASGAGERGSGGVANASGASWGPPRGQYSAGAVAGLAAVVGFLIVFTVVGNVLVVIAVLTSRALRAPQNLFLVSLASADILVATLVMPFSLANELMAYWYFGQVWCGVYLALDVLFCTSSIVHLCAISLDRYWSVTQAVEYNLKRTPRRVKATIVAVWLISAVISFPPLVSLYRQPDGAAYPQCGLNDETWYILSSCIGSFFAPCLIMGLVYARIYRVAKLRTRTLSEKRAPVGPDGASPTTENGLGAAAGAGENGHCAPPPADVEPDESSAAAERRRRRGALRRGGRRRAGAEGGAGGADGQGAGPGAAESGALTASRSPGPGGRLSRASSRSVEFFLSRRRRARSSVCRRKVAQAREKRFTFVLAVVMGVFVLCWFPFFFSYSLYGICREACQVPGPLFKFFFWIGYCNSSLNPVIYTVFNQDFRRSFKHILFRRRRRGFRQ
Chain of Dual specificity protein phosphatase 6 (Homo sapiens) (Q16828 whole entry, looked up): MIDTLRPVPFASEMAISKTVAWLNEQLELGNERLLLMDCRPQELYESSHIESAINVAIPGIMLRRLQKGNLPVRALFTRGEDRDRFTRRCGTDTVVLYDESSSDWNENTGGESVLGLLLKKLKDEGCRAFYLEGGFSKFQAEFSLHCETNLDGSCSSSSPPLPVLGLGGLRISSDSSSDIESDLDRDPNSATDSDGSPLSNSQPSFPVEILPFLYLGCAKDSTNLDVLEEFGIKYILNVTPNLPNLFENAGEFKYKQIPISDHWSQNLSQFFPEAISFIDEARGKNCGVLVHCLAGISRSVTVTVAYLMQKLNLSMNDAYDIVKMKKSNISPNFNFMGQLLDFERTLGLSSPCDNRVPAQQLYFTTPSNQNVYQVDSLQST
Chain of Voltage-gated potassium channel subunit beta-2 (Rattus norvegicus) (P62483 whole entry, looked up): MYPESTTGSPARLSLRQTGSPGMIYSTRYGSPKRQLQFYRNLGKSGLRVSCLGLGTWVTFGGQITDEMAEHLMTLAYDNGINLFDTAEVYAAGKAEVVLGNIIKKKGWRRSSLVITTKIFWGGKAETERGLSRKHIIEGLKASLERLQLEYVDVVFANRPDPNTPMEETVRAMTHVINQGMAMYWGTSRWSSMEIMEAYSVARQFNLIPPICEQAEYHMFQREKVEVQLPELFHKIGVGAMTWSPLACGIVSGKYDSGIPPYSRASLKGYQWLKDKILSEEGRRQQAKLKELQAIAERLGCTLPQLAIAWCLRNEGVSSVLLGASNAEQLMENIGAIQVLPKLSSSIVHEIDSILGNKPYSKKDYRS

Turning to `CCOc1ccc(C2C(C(=O)c3ccc(C)o3)=C(O)C(=O)N2CCN2CCOCC2)cc1OC` (stereo unspecified), in [1], the cell count was determined as 248. Moreover, the inhibition was -6% (inactive) in [1], -49.4% (inactive) in assay [2], -12.3% (inactive) in assay [4] and -15.3% (inactive) in [8]. The same compound gave a nuclei count in assay [2] of 93.8%. Moreover, the figures for the z-score in assay [3] (setting [10]), in assay [3] (setting [11]) and in assay [3] (setting [12]) were 0.462, 0.354 and 0.737, respectively. Besides, the fluorescence slope in [5] is -0.458 (inactive). Further, in assay [6], the NADPH fluorescence slope is -2.1e-05 (inactive). The slope in [7] is 0.00423 (inactive).
On to `Cc1ccc2cc(CN(C(=O)c3ccco3)c3ccccc3)c(=O)[nH]c2c1`, for which the cell count in assay [1] was 312. The inhibition in [1] is -4.2% (inactive); in [2], -134% (inactive); in assay [4] it was 19.3% (inactive); in assay [8], 33.7% (inactive). In [2], this compound displayed a nuclei count of 163%. Besides, the z-score was 1.52 in [3] (setting [10]), -0.685 in [3] (setting [11]) and -0.563 in assay [3] (setting [12]). Moreover, in [5], the fluorescence slope was -0.412 (inactive). In [6], the NADPH fluorescence slope is -4.7e-05 (inactive). The slope in assay [7] is 0.0072 (inactive).
Consider `CCN(CC)CCn1c(O)c(N=O)c2ccccc21`, for which the cell count in assay [1] turned out to be 314. Besides, the inhibition in assay [1] was -11.6% (inactive); in assay [2], -9% (inactive); in assay [4], 21% (inactive); in [8] it was 0.498% (inactive). In addition, in assay [2], the nuclei count was 111%. The z-score in [3] (setting [10]) was -0.589; in assay [3] (setting [11]) it was -0.252; in [3] (setting [12]), 0.221. Also, in [5], the fluorescence slope was -0.482 (inactive). In assay [6], the NADPH fluorescence slope is -3.1e-05 (inactive). Also, the slope in assay [7] is 0.00988 (inactive).
For `COC(=O)c1ccc(C2/C(=C(/O)c3ccc(OC)cc3)C(=O)C(=O)N2c2cc(C)on2)cc1` (stereo unspecified), in assay [1], the cell count turned out to be 311. For the same compound, the inhibition in assay [1] was -11.6% (inactive); in assay [2], -76.7% (inactive); in assay [4], 1.6e-07% (inactive); in [8], -6.24% (inactive). This compound had a nuclei count in assay [2] of 138%. The z-score was 0.558 in assay [3] (setting [10]), -1.16 in [3] (setting [11]) and -1.06 in assay [3] (setting [12]). Besides, in assay [5], the fluorescence slope was -0.466 (inactive). For the same compound, the NADPH fluorescence slope in assay [6] is -5.4e-05 (inactive). For the same compound, the slope in [7] was 0.00772 (inactive).
Take `COc1ccc(C(=O)Nc2nc(N)n(-c3ccccc3)n2)cc1OC`: in assay [1], the cell count stood at 328. Moreover, the inhibition in assay [1] is 11.6% (inactive); in [2] it was 8.6% (inactive); in assay [4] it was -1.75% (inactive); in [8], 12.5% (inactive). The compound also gave a nuclei count in assay [2] of 154%. For the same compound, the z-score in assay [3] (setting [10]) is -1.01; in [3] (setting [11]), 1.47; in [3] (setting [12]) it was 0.0402. In addition, in assay [5], the fluorescence slope was -0.426 (inactive). Moreover, the NADPH fluorescence slope in assay [6] is -0.000152 (inactive). Besides, in [7], the slope was 0.00543 (inactive).
Take `Cc1ccc(N2C(=O)C3ON(c4ccccc4)C(c4ccncc4)C3C2=O)cc1` (stereo unspecified): the cell count in assay [1] amounted to 381. For the same compound, the inhibition in assay [1] is 1.9% (inactive); in assay [2] it was -70.5% (inactive); in assay [4], -8.76% (inactive); in assay [8], 12.5% (inactive). This compound also came in with a nuclei count in [2] of 142%. The z-score in assay [3] (setting [10]) was -0.368; in [3] (setting [11]) it was -0.198; in assay [3] (setting [12]), 0.0354. In addition, the fluorescence slope in assay [5] is -0.416 (inactive). Also, in assay [6], the NADPH fluorescence slope is -0.000456 (active). For the same compound, the slope in [7] is 0.0052 (inactive).
In the case of `COC(=O)C1=C(C)N=C2SC(C)C(=O)N2C1/C=C/c1ccccc1OC` (stereo unspecified), in assay [1], the cell count came out at 366. In addition, the inhibition in [1] was 3.2% (inactive); in [2], -74.7% (inactive); in [4], -1.75% (inactive); in assay [8], -14.7% (inactive). The compound also returned a nuclei count in assay [2] of 143%. For the same compound, the z-score is -1.74 in [3] (setting [10]), 0.498 in assay [3] (setting [11]) and 0.497 in assay [3] (setting [12]). Moreover, the fluorescence slope in assay [5] was -0.423 (inactive). Besides, in assay [6], the NADPH fluorescence slope was -0.00012 (inactive). Also, in assay [7], the slope is 0.00673 (inactive).
With `CC(C)c1nc2n[nH]c(N)c2c2c1CCC2`, the cell count in [1] was 359. Moreover, the inhibition is -3.7% (inactive) in assay [1], -74.3% (inactive) in assay [2], 5.26% (inactive) in assay [4] and 2.52% (inactive) in assay [8]. For the same compound, the nuclei count in assay [2] came to 148%. Moreover, the values for the z-score in assay [3] (setting [10]), in [3] (setting [11]) and in [3] (setting [12]) were 0.678, -1.06 and 0.961, respectively. In [5], the fluorescence slope was -0.409 (inactive). Further, the NADPH fluorescence slope in assay [6] is -0.000125 (inactive). In addition, the slope in [7] was 0.007 (inactive).
On to `O=C1C2ON(c3ccccc3)C(c3ccncc3)C2C(=O)N1c1ccc(Br)cc1` (stereo unspecified), for which the cell count in assay [1] is 360. The inhibition in assay [1] was -2.3% (inactive); in assay [2], -22.2% (inactive); in assay [4], 12.3% (inactive); in assay [8] it was 24.8% (inactive). The same compound came in with a nuclei count in assay [2] of 148%. The figures for the z-score in [3] (setting [10]), in assay [3] (setting [11]) and in [3] (setting [12]) were -0.515, -1.17 and -0.44, respectively. Further, the fluorescence slope in assay [5] was -0.414 (inactive). Moreover, in assay [6], the NADPH fluorescence slope was -0.000135 (inactive). For the same compound, the slope in [7] is 0.00415 (inactive).
On to `CCO/C(C)=N/n1c2nc3ccccc3nc2c2c(=O)n(CC(C)C)c(C)nc21`, for which the cell count in [1] was 369. In addition, the inhibition in assay [1] is 1.4% (inactive); in [2], -12.8% (inactive); in assay [4] it was 14% (inactive); in assay [8], 9.95% (inactive). Further, the nuclei count in [2] amounted to 145%. Further, the z-score in [3] (setting [10]) is -0.809; in [3] (setting [11]) it was 0.23; in [3] (setting [12]) it was 0.00332. The fluorescence slope in assay [5] was -0.438 (inactive). Besides, the NADPH fluorescence slope in [6] was -6e-05 (inactive). Moreover, in assay [7], the slope was 0.00351 (inactive).
Regarding `Cc1nc(NCc2ccccc2)c(C(N)=O)c2c1COC(C)(C)C2`, in assay [1], the cell count worked out at 643. Moreover, the inhibition in [1] is -5.8% (inactive); in [2], -17.6% (inactive); in assay [4], 9.39% (inactive); in [8] it was -5.71% (inactive). Also, in assay [2], the nuclei count is 192%. Moreover, the z-score in [3] (setting [10]) is 0.783; in assay [3] (setting [11]), 0.565; in assay [3] (setting [12]), -0.208. The fluorescence slope in assay [5] was -0.512 (inactive). Besides, the NADPH fluorescence slope in assay [6] was -7.6e-05 (inactive). Moreover, the slope in assay [7] is 0.00486 (inactive). In addition, the call in assay [9] was inactive.
In the case of `Cc1[nH]c2ccc3c(ncn3CCC#N)c2c1C`, the cell count in assay [1] was 616. Besides, the inhibition was -7.5% (inactive) in [1], -48.6% (inactive) in [2], 18.2% (inactive) in [4] and 11.7% (inactive) in assay [8]. In assay [2], this compound had a nuclei count of 166%. The z-score was -0.136 in assay [3] (setting [10]), 0.347 in assay [3] (setting [11]) and 0.974 in [3] (setting [12]). For the same compound, the fluorescence slope in assay [5] was -0.5 (inactive). Also, in [6], the NADPH fluorescence slope was -3.5e-05 (inactive). Further, in assay [7], the slope was 0.00512 (inactive). In addition, in assay [9], the compound was classed as inactive.

As a reminder, the inhibition is the change of the read-out against control, counted positive when it falls.
